Data set [1] concerns the target T1, Multidrug efflux pump subunit AcrB (Escherichia coli (strain K12)) (UniProt P31224).
T1 sequence (whole entry): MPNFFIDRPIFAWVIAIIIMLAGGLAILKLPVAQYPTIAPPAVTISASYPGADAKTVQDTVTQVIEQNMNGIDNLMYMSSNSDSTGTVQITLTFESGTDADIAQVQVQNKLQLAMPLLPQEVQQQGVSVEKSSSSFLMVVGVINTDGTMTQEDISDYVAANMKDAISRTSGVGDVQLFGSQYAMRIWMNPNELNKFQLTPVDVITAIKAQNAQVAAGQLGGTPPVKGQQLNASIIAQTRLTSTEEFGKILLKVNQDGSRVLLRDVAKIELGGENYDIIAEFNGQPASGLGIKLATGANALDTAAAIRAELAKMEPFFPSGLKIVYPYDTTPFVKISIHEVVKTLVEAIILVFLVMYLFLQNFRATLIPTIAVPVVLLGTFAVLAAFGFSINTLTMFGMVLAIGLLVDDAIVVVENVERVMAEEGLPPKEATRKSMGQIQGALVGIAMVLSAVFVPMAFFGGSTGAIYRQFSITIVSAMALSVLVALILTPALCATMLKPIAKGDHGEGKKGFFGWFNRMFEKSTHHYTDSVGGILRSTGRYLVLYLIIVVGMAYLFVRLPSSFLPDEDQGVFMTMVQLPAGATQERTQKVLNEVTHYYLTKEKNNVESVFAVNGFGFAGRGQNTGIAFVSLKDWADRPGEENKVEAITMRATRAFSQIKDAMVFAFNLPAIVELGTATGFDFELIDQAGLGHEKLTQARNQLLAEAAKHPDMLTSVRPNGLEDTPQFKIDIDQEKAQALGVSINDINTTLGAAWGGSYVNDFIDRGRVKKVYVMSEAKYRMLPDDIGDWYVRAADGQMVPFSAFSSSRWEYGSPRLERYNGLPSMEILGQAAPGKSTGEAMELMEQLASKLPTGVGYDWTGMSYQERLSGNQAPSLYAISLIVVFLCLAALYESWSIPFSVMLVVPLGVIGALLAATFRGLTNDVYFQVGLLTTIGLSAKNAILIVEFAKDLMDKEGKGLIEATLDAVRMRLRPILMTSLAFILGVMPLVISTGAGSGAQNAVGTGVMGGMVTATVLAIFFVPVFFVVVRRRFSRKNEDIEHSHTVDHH
Briefly: Inhibition of AcrB in wild-type drug-resistant Escherichia coli BW2113 assessed as potentiation of chloramphenicol-induced antimicrobial activity by measuring chloramphenicol MIC at 16 ug/ml by checkerboard titration method (Rvb =16 ug/ml).

Data set [2] has as its target T1, Multidrug efflux pump subunit AcrB (Escherichia coli (strain K12)). Briefly: Inhibition of AcrB in wild-type drug-resistant Escherichia coli […] assessed as potentiation of chloramphenicol-induced antimicrobial activity by measuring chloramphenicol MIC at 32 ug/ml by checkerboard titration method (Rvb =16 ug/ml).
For data set [3] the target is unchanged. Briefly: Inhibition of AcrB in wild-type drug-resistant Escherichia coli […] assessed as potentiation of chloramphenicol-induced antimicrobial activity by measuring chloramphenicol MIC at 64 ug/ml by checkerboard titration method (Rvb =16 ug/ml).
Data set [4] has the same target. Briefly: Inhibition of AcrB in wild-type drug-resistant Escherichia coli […] assessed as potentiation of tetraphenyl phosphonium chloride-induced antimicrobial activity by measuring tetraphenyl phosphonium chloride MIC at 64 ug/ml by checkerboard titration method (reference value: 1024 ug/ml).
The target is the same in data set [5]. Briefly: Inhibition of AcrB in wild-type drug-resistant Escherichia coli […] assessed as potentiation of levofloxacin-induced antimicrobial activity by measuring levofloxacin MIC at 8 ug/ml by checkerboard titration method (reference value: 0.063 ug/ml).
For data set [6] the target is unchanged. Briefly: Inhibition of AcrB in wild-type drug-resistant Escherichia coli […] assessed as potentiation of levofloxacin-induced antimicrobial activity by measuring levofloxacin MIC at 32 ug/ml by checkerboard titration method (reference value: 0.063 ug/ml).
Data set [7] has the same target. Briefly: Inhibition of AcrB in wild-type drug-resistant Escherichia coli […] assessed as reduction in glucose-induced nile red efflux at 500 uM by fluorescence assay. In a few lines: (§1)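 E. coli cells (wild-type resistant with active pump, acrB-deleted, or wild-type plus compound) preloaded with Nile Red before fluorescence recording. Efflux triggered at 100 s by adding 0.2% glucose. Fluorescence traces followed; experiments with different cell batches on three different days.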

The target is the same in data set [8]. Briefly: Inhibition of AcrB in wild-type drug-resistant Escherichia coli […] assessed as reduction in glucose-induced nile red efflux at 200 uM by fluorescence assay. In a few lines:
as §1

For data set [9] the target is unchanged. Briefly: Inhibition of AcrB in wild-type drug-resistant Escherichia coli […] assessed as reduction in glucose-induced nile red efflux at 50 uM by fluorescence assay. A digest of the protocol:
as §1

The test system of data set [10] is HeLa. Briefly: Cytotoxicity against human HeLa cells after 48 hrs by MTT assay. Type of data set: cell-based. A digest of the protocol:
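MTT-based viability assay on human cervical cancer HeLa cells, 48 h exposure; IC50 derived.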
On the technique in general: Tetrazolium dyes change colour on reduction, which living cells bring about.

The target of data set [11] is T1, Multidrug efflux pump subunit AcrB (Escherichia coli (strain K12)). Briefly: Inhibition of AcrB in wild-type drug-resistant Escherichia coli […] assessed as reduction in glucose-induced nile red efflux at 100 to 200 uM by fluorescence assay. A digest of the protocol: as §1
For data set [12], the system named is Escherichia coli. Briefly: Induction of Escherichia coli outer membrane permeabilization assessed as increase in nitrocefin hydrolysis at 32 ug/ml by spectroscopic method. Type of data set: organism-based.
The target of data set [13] is T1, Multidrug efflux pump subunit AcrB (Escherichia coli (strain K12)). Briefly: Inhibition of AcrB in wild-type drug-resistant Escherichia coli […] assessed as reduction in glucose-induced nile red efflux at 100 uM by fluorescence assay. A digest of the protocol: as §1
Data set [14] has as its system Escherichia coli. Briefly: Induction of Escherichia coli outer membrane permeabilization assessed as increase in nitrocefin hydrolysis at 8 ug/ml by spectroscopic method. Type of data set: organism-based.
Data set [15] concerns Escherichia coli. Briefly: Disruption of Escherichia coli inner membrane integrity at 8 ug/ml after 10 mins by DiOC2(3) probe based fluorescence assay. In kind it is ADME, organism-based. To be noted: in vivo. In a few lines: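 Bacterial suspensions pre-exposed to compound for 10 min, then DiOC2(3) added and fluorescence followed to plateau. Cells re-energized with 0.5% glucose; membrane potential (inside negative) read as fluorescence rise to plateau, then collapsed with the proton ionophore CCCP. Untreated cells run alongside.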

The target in data set [16] is T1, Multidrug efflux pump subunit AcrB (Escherichia coli (strain K12)). Briefly: Inhibition of AcrB in wild-type drug-resistant Escherichia coli […] assessed as potentiation of levofloxacin-induced antimicrobial activity by fold reduction in levofloxacin MIC at 16 to 32 ug/ml by checkerboard titration method relative to levofloxacin alone.

The source made the active and inactive calls. The rule behind the calls is not given here.

The inhibition is the percentage by which the read-out fell short of the control. On to `COc1cccc2cc3c(cc12)C(=O)N(C(C)C)C3=O`, for which the MIC was 8 µg/mL in data set [1]; 8 µg/mL in data set [2]; 8 µg/mL in data set [3]; 1020 µg/mL in [4]; 0.063 µg/mL in [5]; 0.063 µg/mL in [6]. Further, in data set [7], the inhibition was 100%. Moreover, the inhibition entry in [8] is “Active”.
In the case of `CCCCCCN1C(=O)c2cc3cccc(OC)c3cc2C1=O`, the MIC stood at 16 µg/mL in [1]; 16 µg/mL in data set [2]; 8 µg/mL in data set [3]; 512 µg/mL in [4]; 0.063 µg/mL in [5]; 0.063 µg/mL in [6]. Also, the inhibition in data set [9] came to 100%.
A word on the IC50: it is the concentration at which inhibition is half-maximal. Low readings indicate higher potency, high ones lower potency. Take `CCc1ccccc1N1C(=O)c2cc3cccc(OC)c3cc2C1=O`: the MIC in data set [1] worked out at 16 µg/mL; in data set [2] it was 16 µg/mL; in [3], 16 µg/mL; in data set [4], 1020 µg/mL; in data set [5], 0.063 µg/mL; in data set [6] it was 0.0313 µg/mL. For the same compound, the inhibition result in data set [9] was “Active”. Further, the 50% inhibitory concentration (IC50) in data set [10] is above 64 µg/mL.
Consider `COc1cccc2cc3c(cc12)C(=O)N(C1CCCC1)C3=O`, for which the MIC in [1] amounted to 16 µg/mL; in data set [2], 16 µg/mL; in data set [3] it was 16 µg/mL; in [4], 1020 µg/mL; in data set [5] it was 0.063 µg/mL; in data set [6] it was 0.063 µg/mL. Besides, the inhibition entry in [11] is “inactive”.
Take `COc1cccc2cc3c(cc12)C(=O)N(C)C3=O`: the MIC in [1] is 16 µg/mL; in data set [2], 16 µg/mL; in data set [3] it was 16 µg/mL; in data set [4] it was 1020 µg/mL; in data set [5] it was 0.063 µg/mL; in data set [6], 0.0313 µg/mL. The inhibition in data set [7] amounted to 100%. The inhibition entry in data set [8] was “Active”. Besides, the Activity result in data set [12] is listed as “Non-Toxic”.
In the case of `COc1ccc(CN2C(=O)c3cc4cccc(OC)c4cc3C2=O)cc1`, the MIC came to 16 µg/mL in [1]; 16 µg/mL in data set [2]; 16 µg/mL in data set [3]; 1020 µg/mL in data set [4]; 0.063 µg/mL in [5]; 0.063 µg/mL in [6]. Further, the inhibition entry in data set [13] is “Active”. Moreover, the Activity result in [14] and in [15] was “Non-Toxic” in each case.
As to `COc1cccc2cc3c(cc12)C(=O)N(c1ccccc1Cl)C3=O`, the MIC in data set [1] was 16 µg/mL; in data set [2] it was 16 µg/mL; in [3] it was 16 µg/mL; in data set [4], 1020 µg/mL; in [5], 0.063 µg/mL; in data set [6], 0.063 µg/mL. Besides, the inhibition result in [9] is “Active”.
Regarding `COc1ccccc1CN1C(=O)c2cc3cccc(OC)c3cc2C1=O`, the MIC in data set [1] is 16 µg/mL; in data set [2], 16 µg/mL; in [3], 16 µg/mL; in data set [4], 1020 µg/mL; in data set [5] it was 0.016 µg/mL; in data set [6], 0.0039 µg/mL. Also, in data set [16], the fold change (FC) is 16. Besides, the inhibition entry in data set [13] is “Active”. Besides, the IC50 in [10] was above 64 µg/mL.
For `CCCCCN1C(=O)c2cc3cccc(OC)c3cc2C1=O`, the MIC in data set [1] was found to be 16 µg/mL; in data set [2] it was 8 µg/mL; in data set [3], 8 µg/mL; in [4], 1020 µg/mL; in [5], 0.063 µg/mL; in data set [6], 0.063 µg/mL. Besides, in data set [13], the inhibition entry was “Active”. For the same compound, the IC50 in [10] is above 64 µg/mL.
`COc1cccc2cc3c(cc12)C(=O)N(Cc1ccccc1)C3=O`: the MIC in data set [1] came out at 16 µg/mL; in data set [2], 16 µg/mL; in data set [3], 16 µg/mL; in data set [4] it was 1020 µg/mL; in data set [5] it was 0.063 µg/mL; in data set [6] it was 0.063 µg/mL. Also, the inhibition result in data set [13] is “Active”.

These data come from ChEMBL document CHEMBL4422685, “Design, synthesis and evaluation of a series of 5-methoxy-2,3-naphthalimide derivatives as AcrB inhibitors for the reversal of bacterial resistance” (Bioorg Med Chem Lett, 2019).
